The values below come from ChEMBL document CHEMBL1128300, “Synthesis and in vivo evaluation of prodrugs of 9-[2-(phosphonomethoxy)ethoxy]adenine” (J Med Chem, 1995).

Series [1] relates to Mus musculus. Kind of series: Concentration of the 9-[2-(Phosphonomethoxy)ethoxy]adenine in the blood following oral administration in mice. On the set-up: unit not given here. It counts as ADME, organism-based. To be noted: in vivo. The procedure, abridged: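 Single 0.2 mmol/kg oral gavage dose to female BALB/c mice fasted 16 h, vehicle 1% carboxymethyl cellulose plus 1% Tween 80 in water. At each time point blood from three mice pooled, deproteinized with ice-cold ethanol at -20 °C, and parent phosphonate quantified by C18 HPLC with a gradient from pH 2.6 phosphate ion-pair buffer to 80% methanol.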

The test system of series [2] is Mus musculus. As to the kind of experiment: % bioavailability in mice after oral administration of prodrug. It counts as ADME, organism-based. To be noted: in vivo. In a few lines:
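Female BALB/c mice, fasted 16 h, single oral gavage 0.2 mmol/kg in 1% carboxymethyl cellulose plus 1% Tween 80 in water. Blood from three mice per time point pooled, ethanol-deproteinized, analysed by reversed-phase C18 HPLC (ion-pair phosphate buffer pH 2.6 / methanol gradient). Bioavailability as oral AUC of released parent phosphonate expressed as percent of intravenous AUC of its sodium salt.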

Series [3] relates to Feline immunodeficiency virus. Kind of series: Inhibitory activity against Feline immunodeficiency virus. Format: functional, organism-based.
The subject of series [4] is Human immunodeficiency virus 2. As to the kind of experiment: Inhibitory activity against HIV-2, in peripheral blood lymphocytes.
Series [5] relates to Simian immunodeficiency virus. As to the kind of experiment: Inhibitory activity against Simian immunodeficiency virus. It counts as functional, organism-based.
Series [6] deals with Human immunodeficiency virus 1. Kind of series: Inhibitory activity against HIV-1, in peripheral blood lymphocytes.

In the case of `CC(=O)Oc1ccccc1OP(=O)(COCCOn1cnc2c(N)ncnc21)Oc1ccccc1OC(C)=O`, in the series with Mus musculus [1], the AUC came to 5. Besides, in the series with Mus musculus [2], the F% worked out at 10%.
Taken in the same sequence, the figures for `COc1ccc(OP(=O)(COCCOn2cnc3c(N)ncnc32)Oc2ccc(OC)cc2)cc1` were 5 and 10%.
As to `Nc1ncnc2c1ncn2OCCOCP(=O)(Oc1ccc(Br)cc1)Oc1ccc(Br)cc1`, in the series with Mus musculus [1], the AUC was 3. In addition, the F% in the series on Mus musculus [2] was 6%.
For `Nc1ncnc2c1ncn2OCCOCP(=O)(OCCBr)OCCBr`, in that order: 4 and 8%.
For `Nc1ncnc2c1ncn2OCCOCP(=O)(Oc1ccccc1)Oc1ccccc1`, in that order: 13 and 26%.
For `Cc1ccccc1OP(=O)(COCCOn1cnc2c(N)ncnc21)Oc1ccccc1C`, in that order: 11 and 22%.
In the series with Mus musculus [1], `CC(=O)OCc1ccc(OP(=O)(COCCOn2cnc3c(N)ncnc32)Oc2ccc(COC(C)=O)cc2)cc1` displayed an AUC of 0. Besides, the F% in the series with Mus musculus [2] is 0%.
Taken in the same sequence, the figures for `Nc1ncnc2c1ncn2OCCOCP(=O)(OCC(Cl)Cl)OCC(Cl)Cl` were 3 and 6%.
For `CCOCCOP(=O)(COCCOn1cnc2c(N)ncnc21)OCCOCC`, in that order: 0 and 0%.
On to `Nc1ncnc2c1ncn2OCCOCP(=O)(O)O`, for which the IC50 (usually the concentration needed to halve the response being measured) in series [3] is 1700 nM; in series [4] it was 300 nM; in series [5], 3000 nM; in series [6], 200 nM.
The compound `COP(=O)(COCCOn1cnc2c(N)ncnc21)OC` had an AUC with Mus musculus [1] of 0. In addition, in the series on Mus musculus [2], the F% came out at 0%.
Taken in the same sequence, the figures for `CC(C)(C)OC(=O)c1ccc(OP(=O)(COCCOn2cnc3c(N)ncnc32)Oc2ccc(C(=O)OC(C)(C)C)cc2)cc1` were 0 and 0%.
Turning to `Nc1ncnc2c1ncn2OCCOCP(=O)(OCc1ccc(Br)cc1)OCc1ccc(Br)cc1`, the AUC with Mus musculus [1] is given as 1. Besides, the F% in the series with Mus musculus [2] is given as 2%.
The compound `CC(=O)Oc1ccc(COP(=O)(COCCOn2cnc3c(N)ncnc32)OCc2ccc(OC(C)=O)cc2)cc1` returned an AUC in the series with Mus musculus [1] of 4. In the series on Mus musculus [2], the F% is 8%.
For `CC(C)(C)C(=O)OCOP(=O)(COCCOn1cnc2c(N)ncnc21)OCOC(=O)C(C)(C)C`, in that order: 15 and 30%.
In the case of `CC(C)(CCl)C(=O)OCOP(=O)(COCCOn1cnc2c(N)ncnc21)OCOC(=O)C(C)(C)CCl`, the AUC in the series on Mus musculus [1] is given as 0. Further, the F% in the series with Mus musculus [2] amounted to 0%.
Taken in the same sequence, the figures for `Nc1ncnc2c1ncn2OCCOCP(=O)(OCc1ccccc1)OCc1ccccc1` were 2 and 4%.
In the series on Mus musculus [1], `CC(C)C(=O)Oc1ccc(COP(=O)(COCCOn2cnc3c(N)ncnc32)OCc2ccc(OC(=O)C(C)C)cc2)cc1` showed an AUC of 0.5. Besides, the F% with Mus musculus [2] stood at 1%.
For `CCCCOP(=O)(COCCOn1cnc2c(N)ncnc21)OCCCC`, in that order: 0 and 0%.
Compound `CC(C)OP(=O)(COCCOn1cnc2c(N)ncnc21)OCC(=O)OC(C)(C)C` (stereo unspecified) displayed an AUC in the series on Mus musculus [1] of 0. In the series on Mus musculus [2], the F% stood at 0%.
For `CC(OC(=O)C(C)C)OP(=O)(COCCOn1cnc2c(N)ncnc21)OC(C)OC(=O)C(C)C` (stereo unspecified), in that order: 12 and 24%.
For `CC(OC(=O)C(C)(C)C)OP(=O)(COCCOn1cnc2c(N)ncnc21)OC(C)OC(=O)C(C)(C)C` (stereo unspecified), in that order: 37 and 74%.
For `CC(C)OP(=O)(COCCOn1cnc2c(N)ncnc21)OC(C)C`, in that order: 5 and 10%.
`CCOP(=O)(COCCOn1cnc2c(N)ncnc21)OCC`: in the series on Mus musculus [1], the AUC is on record as 4. Besides, in the series on Mus musculus [2], the F% worked out at 8%.
Turning to `CC(=O)Oc1ccc(OP(=O)(COCCOn2cnc3c(N)ncnc32)Oc2ccc(OC(C)=O)cc2)cc1`, the AUC in the series with Mus musculus [1] amounted to 4. For the same compound, in the series with Mus musculus [2], the F% is on record as 8%.
For the compound `Nc1ncnc2c1ncn2OCCOCP(=O)(OCc1ccc(Cl)cc1)OCc1ccc(Cl)cc1`, the AUC with Mus musculus [1] is listed as 4. Further, the F% in the series on Mus musculus [2] turned out to be 8%.
For `Cl.Nc1ncnc2c1ncn2OCCOCP(=O)(Oc1ccccc1)Oc1ccccc1`, in that order: 25 and 50%.
